Entries after “also recorded” stand apart in the source; their conditions may differ.
Legend:
recombinant GGTase I = recombinant GGTase I (Homo sapiens, UniProt P49354+P53609); assay: Fluorescent in vitro GGTase I inhibition assay; type: biochemical
Method in brief: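 Recombinant GGTase I (25–37 nM) was run with dansyl-labelled K-Ras C-terminal peptide (1 µM) and test compound at 0–500 µM. GGPP was diluted to a 110 µM working stock before use. Buffer was 50 mM Tris-HCl pH 7.5 with MgCl2, ZnCl2, dodecyl maltoside and DTT, at 37 °C. Fluorescence kinetics (ex 340/em 520 nm) were recorded over 5 min. n = 3, SEM.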

recombinant FTase = recombinant FTase (Homo sapiens, UniProt P49354+P49356); assay: Fluorescent in vitro FTase inhibition assay; type: biochemical; conditions: for selectivity for FTase over GGTase I: ratio of K i values GGTase I / FTase
Method in brief: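 Recombinant FTase (25–37 nM) was reacted with dansyl-labelled K-Ras4B C-terminal peptide (1 µM) and FPP (5 µM), with test compound at 0–500 µM. Enzyme, substrates and compound were spotted separately, then buffer was added to start the reaction. Fluorescence (ex 340/em 520 nm) was followed for 5 min. n = 3, SEM.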

Rap1 geranylgeranylation = assay: Gel-shift assay; type: cell-based, human; conditions: MiaPaca‐2 cells, 48 hours, 30 and 100 µM
Method in brief: (§1)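 MiaPaCa2 cells were grown in DMEM with 10% heat-inactivated FBS and 1% penicillin-streptomycin. They were treated 48 h with vehicle or test compound at 30 and 100 µM; the positive control, a dual FTase/GGTase I inhibitor, was used at 10 and 30 µM. Cells were PBS-washed and lysed with protease and phosphatase inhibitors. Lysates ran on 4–20% SDS-PAGE gel-shift blots, probed with anti-K-Ras or anti-Rap1A+B, plus anti-vinculin.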

K‐Ras prenylation = assay: Gel-shift assay; type: cell-based, human; conditions: MiaPaca‐2 cells, 48 hours, 30 and 100 µM
Method in brief: as §1

MiaPaCa2 cells = assay: Antiproliferative activity, trypan blue cell viability assay; type: cell-based, human; conditions: for IC50: Homo sapiens, MIA PaCa-2, 72 h, read-out: IC50, antiproliferation activity
Method in brief: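 MiaPaCa2 cells (K-Ras G12C) seeded at 1×10³ cells/well and left overnight at 37 °C, 5% CO2. Next day they were given various concentrations of test compound and incubated 72 h at 37 °C, 5% CO2. A trypan blue assay followed, […]. Sotorasib served as positive control. n = 3, mean ± SEM.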

Chain of recombinant GGTase I (P53609 whole entry, one chain of several): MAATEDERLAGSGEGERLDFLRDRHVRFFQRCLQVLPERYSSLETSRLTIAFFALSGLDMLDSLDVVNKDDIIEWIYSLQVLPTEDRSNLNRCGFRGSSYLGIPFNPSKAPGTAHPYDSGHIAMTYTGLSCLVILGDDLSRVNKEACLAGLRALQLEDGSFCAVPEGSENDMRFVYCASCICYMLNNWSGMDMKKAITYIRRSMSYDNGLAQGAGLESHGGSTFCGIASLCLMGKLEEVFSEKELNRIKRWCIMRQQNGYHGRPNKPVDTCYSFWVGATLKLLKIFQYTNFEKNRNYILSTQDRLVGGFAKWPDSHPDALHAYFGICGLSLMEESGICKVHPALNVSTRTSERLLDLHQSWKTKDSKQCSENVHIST
Chain of recombinant FTase (P49356 whole entry, one chain of several): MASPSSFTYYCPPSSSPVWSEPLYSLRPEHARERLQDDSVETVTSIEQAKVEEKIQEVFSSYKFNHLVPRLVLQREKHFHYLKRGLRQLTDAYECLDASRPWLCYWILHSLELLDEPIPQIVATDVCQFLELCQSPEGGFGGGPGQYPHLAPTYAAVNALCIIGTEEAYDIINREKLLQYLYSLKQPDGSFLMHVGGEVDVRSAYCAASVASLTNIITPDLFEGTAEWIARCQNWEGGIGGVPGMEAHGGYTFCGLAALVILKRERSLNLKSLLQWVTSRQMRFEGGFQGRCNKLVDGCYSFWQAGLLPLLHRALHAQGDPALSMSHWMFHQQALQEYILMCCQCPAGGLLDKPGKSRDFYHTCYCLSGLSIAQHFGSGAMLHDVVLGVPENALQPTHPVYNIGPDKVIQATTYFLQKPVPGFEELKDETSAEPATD

Structure (SMILES)	IC50 (recombinant GGTase I) [nM]	Ki (recombinant FTase) [nM]	Ki (recombinant GGTase I) [nM]	IC50 (recombinant FTase) [nM]	also measured
CSCC[C@H](NC(=O)NC1(c2ccccc2)CCN(Cc2cnc[nH]2)CC1)C(=O)O [Compound 1, ((1‐((1H‐Imidazol‐5‐yl)methyl)‐4‐phenylpiperidin‐4‐yl)carbamoyl)‐L‐methionine]	> 500000	790 ± 45	–	–	–
COC(=O)[C@H](CCSC)NC(=O)NC1(c2ccccc2)CCN(Cc2cncn2Cc2ccc(N=[N+]=[N-])cc2)CC1 [Compound 2, Methyl ((1‐((1‐(4‐azidobenzyl)‐1H‐imidazol‐5‐yl)methyl)‐4‐phenylpiperidin‐4‐yl)carbamoyl)‐L‐methioninate]	–	–	–	–	inhibition of geranylgeranylation (processing) of Rap1 in cells (Rap1 geranylgeranylation): inhibited; also recorded: inhibit the processing; inhibition of prenylation (processing) of K‐Ras in cells (K‐Ras prenylation): able to inhibit; also recorded: inhibit the processing; IC50 (MiaPaCa2 cells): 100 to 1000 nM; IC50 relative to that of sotorasib (MiaPaCa2 cells; MiaPaCa2 cells, 72 hours): approximately 10 fold
CSCC[C@H](NC(=O)NC1(c2ccccc2)CCN(Cc2cncn2Cc2ccc(N=[N+]=[N-])cc2)CC1)C(=O)O [Compound 3, ((1‐((1‐(4‐Azidobenzyl)‐1H‐imidazol‐5‐yl)methyl)‐4‐phenylpiperidin‐4‐yl)carbamoyl)‐L‐methionine]	6480	2.1 ± 0.5	210	350	increase in potency for FTase compared to 1 (recombinant FTase; ratio of K i values): 376 fold; selectivity for FTase over GGTase I (recombinant FTase): 100 fold
COC(=O)[C@H](CCSC)NC(=O)NC1(c2ccccc2)CCN(Cc2cncn2Cc2ccc(-n3cc(COCCCCCCNC(=O)c4ccc(N)cc4)nn3)cc2)CC1 [Compound 4c, Methyl ((1‐((1‐(4‐(4‐(((6‐(4‐aminobenzamido)hexyl)oxy)methyl)‐1H‐1,2,3‐triazol‐1‐yl)benzyl)‐1H‐imidazol‐5‐yl)methyl)‐4‐phenylpiperidin‐4‐yl)carbamoyl)‐L‐methioninate]	–	–	–	–	inhibition of geranylgeranylation (processing) of Rap1 in cells (Rap1 geranylgeranylation): inhibited; also recorded: more potent than 2; also recorded: inhibit the processing; also recorded: disrupt the processing; inhibition of prenylation (processing) of K‐Ras in cells (K‐Ras prenylation): able to inhibit; also recorded: inhibit the processing; also recorded: disrupt the processing
COC(=O)[C@H](CCSC)NC(=O)NC1(c2ccccc2)CCN(Cc2cncn2Cc2ccc(-n3cc(COCCCCCCNC(=O)c4ccc(NC(=N)N)cc4)nn3)cc2)CC1 [Compound 4d, Methyl ((1‐((1‐(4‐(4‐(((6‐(4‐guanidinobenzamido)hexyl)oxy)methyl)‐1H‐1,2,3‐triazol‐1‐yl)benzyl)‐1H‐imidazol‐5‐yl)methyl)‐4‐phenylpiperidin‐4‐yl)carbamoyl)‐L‐methioninate]	–	–	–	–	inhibition of geranylgeranylation (processing) of Rap1 in cells (Rap1 geranylgeranylation): did not inhibit
COC(=O)[C@H](CCSC)NC(=O)NC1(c2ccccc2)CCN(Cc2cncn2Cc2ccc(-n3cc(COCCCCCCNC(=O)c4ccc(C(=N)N)cc4)nn3)cc2)CC1 [Compound 4e, Methyl ((1‐((1‐(4‐(4‐(((6‐(4‐carbamimidoylbenzamido)hexyl)oxy)methyl)‐1H‐1,2,3‐triazol‐1‐yl)benzyl)‐1H‐imidazol‐5‐yl)methyl)‐4‐phenylpiperidin‐4‐yl)carbamoyl)‐L‐methioninate]	–	–	–	–	inhibition of geranylgeranylation (processing) of Rap1 in cells (Rap1 geranylgeranylation): did not inhibit
CSCC[C@H](NC(=O)NC1(c2ccccc2)CCN(Cc2cncn2Cc2ccc(-n3cc(COCCCCCCNC(=N)N)nn3)cc2)CC1)C(=O)O [Compound 5a, ((1‐((1‐(4‐(4‐(((6‐Guanidinohexyl)oxy)methyl)‐1H‐1,2,3‐triazol‐1‐yl)benzyl)‐1H‐imidazol‐5‐yl)methyl)‐4‐phenylpiperidin‐4‐yl)carbamoyl)‐L‐methionine]	7840	1.7 ± 0.5	250 ± 50	290	selectivity for FTase over GGTase I (recombinant FTase): 147 fold
CSCC[C@H](NC(=O)NC1(c2ccccc2)CCN(Cc2cncn2Cc2ccc(-n3cc(COCCCCCCN)nn3)cc2)CC1)C(=O)O [Compound 5b, ((1‐((1‐(4‐(4‐(((6‐Aminohexyl)oxy)methyl)‐1H‐1,2,3‐triazol‐1‐yl)benzyl)‐1H‐imidazol‐5‐yl)methyl)‐4‐phenylpiperidin‐4‐yl)carbamoyl)‐L‐methionine]	2400	3.8 ± 1.1	77 ± 51	630	selectivity for FTase over GGTase I (recombinant FTase): 20 fold
CSCC[C@H](NC(=O)NC1(c2ccccc2)CCN(Cc2cncn2Cc2ccc(-n3cc(COCCCCCCNC(=O)c4ccc(N)cc4)nn3)cc2)CC1)C(=O)O [Compound 5c, ((1‐((1‐(4‐(4‐(((6‐(4‐Aminobenzamido)hexyl)oxy)methyl)‐1H‐1,2,3‐triazol‐1‐yl)benzyl)‐1H‐imidazol‐5‐yl)methyl)‐4‐phenylpiperidin‐4‐yl)carbamoyl)‐L‐methionine]	90	4.6 ± 0.08	2.9 ± 0.7	752	–
CSCC[C@H](NC(=O)NC1(c2ccccc2)CCN(Cc2cncn2Cc2ccc(-n3cc(COCCCCCCNC(=O)c4ccc(NC(=N)N)cc4)nn3)cc2)CC1)C(=O)O [Compound 5d, ((1‐((1‐(4‐(4‐(((6‐(4‐Guanidinobenzamido)hexyl)oxy)methyl)‐1H‐1,2,3‐triazol‐1‐yl)benzyl)‐1H‐imidazol‐5‐yl)methyl)‐4‐phenylpiperidin‐4‐yl)carbamoyl)‐L‐methionine]	96	1.8 ± 0.4	3.1 ± 0.5	300	–
CSCC[C@H](NC(=O)NC1(c2ccccc2)CCN(Cc2cncn2Cc2ccc(-n3cc(COCCCCCCNC(=O)c4ccc(C(=N)N)cc4)nn3)cc2)CC1)C(=O)O [Compound 5e, ((1‐((1‐(4‐(4‐(((6‐(4‐Carbamimidoylbenzamido)hexyl)oxy)methyl)‐1H‐1,2,3‐triazol‐1‐yl)benzyl)‐1H‐imidazol‐5‐yl)methyl)‐4‐phenylpiperidin‐4‐yl)carbamoyl)‐L‐methionine]	530	2 ± 0.2	17 ± 5	330	–
C#CCOCCCCCCNC(=N)N [Compound 12, 1‐(6‐(Prop‐2‐yn‐1‐yloxy)hexyl)guanidine]	–	–	–	> 500000	–
C#CCOCCCCCCNC(=O)c1ccc(C(=N)N)cc1 [Compound 13, 4‐Carbamimidoyl‐N‐(6‐(prop‐2‐yn‐1‐yloxy)hexyl)benzamide]	> 500000	–	–	> 500000	antiproliferative activity (result in words) (MiaPaCa2 cells; MiaPaCa2 cells, 72 hours, trypan blue assay): inactive
C=CC(=O)N1CCN(c2nc(=O)n(-c3c(C)ccnc3C(C)C)c3nc(-c4c(O)cccc4F)c(F)cc23)[C@@H](C)C1 [sotorasib, reference compound]	–	–	–	–	IC50 (MiaPaCa2 cells): 10 to 100 nM
